Data on one compound can be found in ChEMBL document CHEMBL2311419, “Discovery of coumarin-dihydropyridine hybrids as bone anabolic agents” (J Med Chem, 2013).

The species entered for series [1] is Mus musculus. The series can be described thus: Stimulation of alkaline phosphatase activity in mouse calvarial osteoblasts at 1 pM to 1 uM after 48 hrs by spectrophotometric analysis relative to nifedipine.
Series [2] can be described thus: Cytotoxicity against mouse calvarial osteoblasts assessed as cell viability at 1 pM to 1 uM after 48 hrs by MTT assay. The note with it: calvarial osteoblast. It is filed as cell-based. A general note: Tetrazolium assays rely on reduction of a dye to a coloured formazan, in cell work by metabolically active cells.
In series [3] the test system is Calvarial osteoblast. The series can be described thus: Induction of mineralization in mouse calvarial osteoblasts assessed as increase of mineralized nodules formation measuring concentration required for maximum activity after 21 days by alizarin red-S staining based spectrophotometric analysis. It is filed as functional.
The species named for series [4] is Mus musculus. The experiment in a line: Stimulation of alkaline phosphatase activity in mouse calvarial osteoblasts assessed as concentration required for maximum activity after 48 hrs by spectrophotometric analysis. The procedure, abridged:
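Calvarial osteoblasts were exposed to compounds over 1 pM to 1 µM. ALP activity was read spectrophotometrically as optical density at 405 nm. Results were expressed as % ALP activity, with EC50 and Emax derived from the concentration series.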

Series [5] concerns Mus musculus. The experiment in a line: Induction of new bone formation in ovariectomized BALB/c mouse model assessed as increase in bone formation rate at 10 mg/kg/day, po qd for 8 weeks by bone histomorphometry analysis (Rvb =0.10 um'3/um'2/day). It is filed as functional.
The test system of series [6] is Mus musculus. The experiment in a line: Induction of new bone formation in ovariectomized BALB/c mouse model assessed as increase in bone formation rate at 1 mg/kg/day, po qd for 8 weeks by bone histomorphometry analysis (Rvb =0.10 um'3/um'2/day). It is filed as functional.
Series [7] has as its system Mus musculus. The series can be described thus: Induction of new bone formation in ovariectomized BALB/c mouse model assessed as increase in mineral apposition rate at 10 mg/kg/day, po qd for 8 weeks by bone histomorphometry analysis (Rvb =0.11 um/day). It is filed as functional.
Series [8] has as its system Mus musculus. The series can be described thus: Induction of new bone formation in ovariectomized BALB/c mouse model assessed as increase in mineral apposition rate at 1 mg/kg/day, po qd for 8 weeks by bone histomorphometry analysis (Rvb =0.11 um/day). It is filed as functional.
Series [9] relates to Mus musculus. The experiment in a line: Inhibition of osteoclastogenesis in ovariectomized BALB/c mouse model assessed as increase in OPG/RANKL ratio at 5 to 10 mg/kg/day, po qd for 8 weeks by qPCR analysis. It is filed as functional, organism-based. (Real-time PCR tracks product formation cycle by cycle.)
Series [10] relates to Mus musculus. The series can be described thus: Inhibition of osteoclastogenesis in ovariectomized BALB/c mouse model assessed as suppression of RANK gene expression at 1 mg/kg/day, po qd for 8 weeks by qPCR analysis. It is filed as functional, organism-based.
The test system of series [11] is Mus musculus. The series can be described thus: Induction of osteoblast differentiation in ovariectomized BALB/c mouse model assessed as upregulation of COL1 mRNA expression at 1 mg/kg/day, po qd for 8 weeks by qPCR analysis. It is filed as functional, organism-based.
The test system of series [12] is Mus musculus. The series can be described thus: Induction of osteoblast differentiation in ovariectomized BALB/c mouse model assessed as upregulation of BMP2 mRNA expression at 1 mg/kg/day, po qd for 8 weeks by qPCR analysis. It is filed as functional, organism-based.
Series [13] concerns Mus musculus. The experiment in a line: Inhibition of bone turnover in ovariectomized BALB/c mouse model assessed as reduction in ovariectomy-induced serum CTx levels at 1 mg/kg/day, po qd for 8 weeks by ELISA. It is filed as functional, organism-based.
Series [14] concerns Mus musculus. The experiment in a line: Antiosteoporotic activity in ovariectomized BALB/c mouse model assessed as restoration of ovariectomy-induced increase in structural model index at 5 mg/kg/day, po qd for 8 weeks. It is filed as functional, organism-based.
The subject of series [15] is Mus musculus. The series can be described thus: Antiosteoporotic activity in ovariectomized BALB/c mouse model assessed as restoration of ovariectomy-induced reduction in trabecular number at 1 mg/kg/day, po qd for 8 weeks (reference value: 0.12+/-0.02 /mm). It is filed as functional, Trabecula.
Series [16] has as its system Mus musculus. The series can be described thus: Antiosteoporotic activity in ovariectomized BALB/c mouse model assessed as restoration of ovariectomy-induced increase in trabecular separation at 10 mg/kg/day, po qd for 8 weeks (reference value: 0.99+/-0.08mm). It is filed as functional, Trabecula.
The subject of series [17] is Mus musculus. The series can be described thus: Antiosteoporotic activity in ovariectomized BALB/c mouse model assessed as restoration of ovariectomy-induced reduction in bone volume/trabecular volume at 5 mg/kg/day, po qd for 8 weeks (reference value: 0.45+/-0.07%). It is filed as functional, Trabecula. Further details: scale not given: the % may be the effect or the level left.

The subject of series [18] is Calvarial osteoblast. The series can be described thus: Induction of osteoblastogenesis in mouse calvarial osteoblasts assessed as increase in BMP2 expression at 100 pM to 10 nM by Western blotting analysis. It is filed as functional, cell-based.
Series [19] relates to Calvarial osteoblast. The series can be described thus: Induction of osteoblastogenesis in mouse calvarial osteoblasts assessed as increase in RUNX2 expression at 100 pM to 10 nM by Western blotting analysis. It is filed as functional, cell-based. On the technique in general: Immunoblotting shows a protein as a band on a membrane.
Series [20] deals with Calvarial osteoblast. The series can be described thus: Induction of osteoblastogenesis in mouse calvarial osteoblasts assessed as increase in expression of ALP gene at 100 pM by qPCR analysis relative to control. It is filed as functional, cell-based.
Series [21] relates to Calvarial osteoblast. The experiment in a line: Induction of osteoblastogenesis in mouse calvarial osteoblasts assessed as increase in expression of osteocalcin gene at 100 pM to 10 nM by qPCR analysis relative to control. It is filed as functional.

Active and inactive are the calls of the source. The calls are words filed in the database; no cut-off is given here.

For the compound `CCOC(=O)C1=C(C)NC2=C(C(=O)CCC2)C1c1cc(C(C)CC)c2oc(=O)c(C(=O)OC)cc2c1` (stereo unspecified), the Activity in the series listed under Mus musculus [1] is 32%; in series [2], “Non-toxic”; with Mus musculus [5], 0.31 um3/um2/day; with Mus musculus [6] it was 0.37 um3/um2/day; with Mus musculus [7] it was 0.276 micrometer/day; with Mus musculus [8] it was 0.291 micrometer/day. In addition, the values for the Activity with Mus musculus [15], in the series with Mus musculus [16] and in the series on Mus musculus [17] were 0.4 /millimeter, 0.68 mm and 2.33%, respectively. Besides, the “Concentration for maximum mineralization” value in the series on Calvarial osteoblast [3] is reported as 100 pM. Moreover, in the series filed under Mus musculus [4], the Concentration giving maximum ALP activity was 100 pM. Besides, the inhibition entry in the series with Mus musculus [9], in the series with Mus musculus [10] and in the series with Mus musculus [13] was “Active” throughout. In addition, the result in the series with Mus musculus [11], in the series with Mus musculus [12], in the series on Mus musculus [14], with Calvarial osteoblast [18], in the series on Calvarial osteoblast [19] and in the series with Calvarial osteoblast [20] was Active. Besides, the “fold change (FC)” value with Calvarial osteoblast [21] is 1.5.
